Assay results from different studies.
Lines come from different studies, so protocols differ.
Target: Phosphorylase b kinase gamma catalytic chain, liver/testis isoform (PHKG2, Homo sapiens, UniProt P15735)
Sequence (P15735 1-406, as in one of the studies): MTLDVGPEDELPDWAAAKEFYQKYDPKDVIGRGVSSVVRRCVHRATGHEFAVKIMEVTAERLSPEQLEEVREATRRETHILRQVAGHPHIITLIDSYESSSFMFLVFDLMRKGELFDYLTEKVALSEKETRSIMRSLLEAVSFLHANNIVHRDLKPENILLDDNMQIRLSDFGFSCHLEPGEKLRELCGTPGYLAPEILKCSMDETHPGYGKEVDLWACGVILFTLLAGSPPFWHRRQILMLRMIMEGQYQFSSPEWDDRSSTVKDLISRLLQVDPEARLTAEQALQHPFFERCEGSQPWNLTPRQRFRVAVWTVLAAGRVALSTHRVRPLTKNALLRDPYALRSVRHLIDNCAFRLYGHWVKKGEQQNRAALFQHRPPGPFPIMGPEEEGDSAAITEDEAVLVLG

CN(C)c1nccc(-c2cnc3ncccn23)n1
remaining binding (binding; 1 µM): 89%

c1cncc(-c2cccc(Nc3nccc(NC4CCCCC4)n3)c2)c1
remaining binding (binding, competition with immobilised ligand; 10 µM): 71%

FC(F)(F)Oc1cccc(-c2cnc3ccc(-c4ccncc4)nn23)c1
remaining binding (cell-free assay, competition with immobilised ligand; 5 µM): 22%

O=C(NCCCN1CCOCC1)c1ccc(Nc2ncc(Cl)c(-c3ccc(Cl)s3)n2)cc1
remaining binding (binding, competition with immobilised ligand; 1 µM): 60%

N[C@H]1CCN(c2nccc(-c3cnn4ncccc34)n2)C1
remaining binding (binding; 1 µM): 77%

Cc1c[nH]c2nccc(Oc3c(F)cc(Nc4cc(Cl)nc(N)n4)cc3F)c12
remaining binding (cell-free assay, competition with immobilised ligand; 0.1 µM): 89%

Cc1cnc(Nc2ccc(C(=O)N3CCC(N4CCCC4)CC3)cc2)nc1-c1cc2ccccc2s1
remaining binding (binding, competition with immobilised ligand; 1 µM): 51%

Cc1cc(-n2nc(Cc3cc(F)cc(C(F)(F)F)c3)nc2C)ccc1C(N)=O
remaining binding (cell-free assay, competition with immobilised ligand; 1 µM): 100%

Nc1ncc2c(n1)-c1c([nH]c3ccc(C#CC4CC4)cc13)CCCC2
remaining binding (binding, competition with immobilised ligand; 1 µM): 100%

CCS(=O)(=O)c1cc2cc(C[C@@](O)(CC(C)(C)c3ccc(F)cc3C(N)=O)C(F)(F)F)[nH]c2cn1
remaining binding (cell-free assay, competition with immobilised ligand; 1 µM): 100%

C[C@@H]1CCN(c2nccc(-c3cnn4ncccc34)n2)C1
remaining binding (binding; 1 µM): 72%

O=C(Nc1ccc(Oc2ccc(F)cc2)cc1)N1CCc2ncccc2[C@H]1c1ccc(F)cc1
remaining binding (cell-free assay, competition with immobilised ligand; 1 µM): 100%

O=C(c1ccc(Nc2ncc(Cl)c(-c3cc4ccccc4s3)n2)cc1)N1CCC(N2CCCC2)CC1
remaining binding (binding, competition with immobilised ligand; 1 µM): 74%

CNC(=O)[C@@H]1CC[C@@H](n2c(-c3ccc4cnccc4c3)nc3ccc(C(=O)NCc4cccc(C(N)=O)c4)cc32)C1
remaining binding (binding, competition with immobilised ligand; 1 µM): 99%

CN(CCCC(F)(F)F)c1nccc(-c2cnn3ncccc23)n1
remaining binding (binding; 1 µM): 100%

CS(=O)(=O)N1CCCC(NC(=O)[C@H](CCC2CCCCC2)NC(=O)c2ccc(CNC(=O)c3cnc4ccccn34)cc2)C1 (stereo partly drawn)
remaining binding (cell-free assay, competition with immobilised ligand; 0.1 µM): 100%

O=C(NCC1CCOCC1)c1n[nH]cc1NC(=O)c1c(F)cccc1F
remaining binding (binding, competition with immobilised ligand; 1 µM): 96%

F[C@@H]1CCN(c2nccc(-c3cnn4ncccc34)n2)C1
remaining binding (binding; 1 µM): 100%

C[C@@H](c1ccc(-n2cnc3c(N)ncnc32)cc1)N1CCc2nn(C)c(Cc3ccccc3)c2C1=O
remaining binding (binding, competition with immobilised ligand; 0.1 µM): 100%

C[C@H](c1cccc(C#N)c1)n1cc(Cl)cc(C(N)=O)c1=N
remaining binding (cell-free assay, competition with immobilised ligand; 1 µM): 100%

CN(c1nccc(-c2cnn3ncccc23)n1)C1CC1
remaining binding (binding; 1 µM): 81%
